Only some compounds are listed: those with a hit (about 3.4% of all), similar ones and a draw of the others.
PHOSPHO1 inh: PubChem AID 1565. Phosphoethanolamine/phosphocholine phosphatase (Homo sapiens), Q8TCT1. recombinant PHOSPHO1, absorbance phosphatase assay. inhibition, % at 13.3 µM. hit rate 1.1% among 290,000; in the data active = inhibition above about 60%
RanGTP-Impb inh: inhibitors of RanGTP-importin-beta interaction, primary screen, biochemical, FRET, CFP-Ran, YFP-importin-beta, homogeneous; cell-free CFP-Ran/YFP-importin-beta FRET ratio; Ran GTPase (GTP-bound) - importin-beta complex; AID 2216, 2009; inhibition, % (test concentration not listed); hit rate 1.1% among 300,000;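 active = more than half of the replicate wells show a fall in the fluorescence ratio signal beyond about 16%, limit read from the data, passing the limit was not always enough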
Runt-SMMHC FRET: inhibitors of RUNX1 Runt–CBFb-SMMHC binding, primary screen, biochemical, FRET, Cerulean-Runt, Venus-CBFb-SMMHC, uHTS; Runt-related transcription factor 1 (Homo sapiens) + Core-binding factor subunit beta …; Cerulean-Runt/Venus-CBFb-SMMHC FRET ratio 530/480, 1 h; inhibition, % at 20 µM; hit rate 0.74% among 220,000;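 active = mean inhibition across duplicate retests at 20 µM reaching about 50%, limit read from the data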;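 note: inhibitors lower the FRET ratio by blocking Runt binding to CBFb-SMMHC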
Target sequence (Q01196 whole entry, looked up): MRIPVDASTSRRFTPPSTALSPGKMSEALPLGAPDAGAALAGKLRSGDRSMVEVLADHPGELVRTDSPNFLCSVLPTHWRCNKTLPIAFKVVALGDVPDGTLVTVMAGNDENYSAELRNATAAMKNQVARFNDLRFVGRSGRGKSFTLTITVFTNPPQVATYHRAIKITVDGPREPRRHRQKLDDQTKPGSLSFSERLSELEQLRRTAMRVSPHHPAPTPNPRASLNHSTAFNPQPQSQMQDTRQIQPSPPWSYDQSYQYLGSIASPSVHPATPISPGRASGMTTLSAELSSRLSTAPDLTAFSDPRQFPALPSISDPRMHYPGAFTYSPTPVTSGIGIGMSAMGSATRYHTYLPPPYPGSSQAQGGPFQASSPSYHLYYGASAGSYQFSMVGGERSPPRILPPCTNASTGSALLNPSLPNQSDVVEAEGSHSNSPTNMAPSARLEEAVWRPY
Target sequence (Q13951 whole entry, looked up): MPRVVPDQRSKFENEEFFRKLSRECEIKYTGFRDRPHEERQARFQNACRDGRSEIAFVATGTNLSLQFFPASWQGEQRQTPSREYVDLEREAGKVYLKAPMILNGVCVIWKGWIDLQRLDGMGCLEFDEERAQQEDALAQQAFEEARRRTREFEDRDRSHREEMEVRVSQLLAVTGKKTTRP
Runt-CBFb FRET: inhibitors of RUNX1 Runt–CBFb binding, primary screen, biochemical, FRET, Cerulean-Runt, Venus-CBFb, uHTS; Cerulean-Runt/Venus-CBFb FRET ratio 530/480, 1 h; inhibition, % at 20 µM; hit rate 0.46% among 220,000; AID 1496, 2009;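 active = inhibition over about 50% at 20 µM in the single-dose screen, limit read from the data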
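test system = Cerulean-Runt domain fusion protein, energy donor | probe or stimulus = Venus-CBFb binding partner, 100 nM | incubation = two 1 h room-temperature incubations shielded from light | detection = fluorescence energy transfer, 422 nm excitation, 530/480 nm emission | measure = loss of energy transfer signal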
Efa HMGR inh: inhibitors of E. faecalis class II HMGR, primary screen, biochemical, Enterococcus faecalis; HMG-CoA reductase (Enterococcus faecalis, mvaE); purified E. faecalis HMGR, NADPH absorbance 340 nm kinetic; inhibition, % at 10 µM; hit rate 0.41% among 190,000; AID 1066, 2008;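 active = inhibition above a set limit, the median over all tested compounds plus 3 SD, cut at about 9.5% in these data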;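 note: enzyme runs in reverse so mevalonate oxidation gives rising NADPH absorbance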
Wee1 degr inh: Wee1 degradation inhibitors, primary screen, cell-based, HeLa, Wee1K328M-luciferase, luminescence; Wee1-like protein kinase (Homo sapiens), P30291; hit rate 1.2% among 220,000; AID 1321, 2008; HeLa Luc-Wee1K328M stability; 100% = proteasome inhibitor MG132 effect; reporter increase, % at 5 µM;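 active = activation above the mean of all tested compounds plus 3 SD, set per screening run, cut at about 8.8% in these data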;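 note: cells exposed to compound for 20 h before luminescence read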
Large screens that a line does not name were inactive.

COCCCn1c(=NC(=O)c2ccncc2)c(C#N)cc2c(=O)n3cccc(C)c3nc21	RanGTP-Impb inh 68, Runt-SMMHC FRET 62
CC(=O)N=c1c(C#N)cc2c(=O)n3cccc(C)c3nc2n1CCCOC(C)C	RanGTP-Impb inh 111, Runt-SMMHC FRET 82, Runt-CBFb FRET 115 (no result: Efa HMGR inh)
N#CC(C#N)=C1C=C2C=C(N3CCCCC3)CCC2CC1 (stereo unspecified)	Runt-SMMHC FRET 77 (no result: RanGTP-Impb inh)
CCOC(=O)C1CCCN(S(=O)(=O)c2c(C)noc2C)C1 (stereo unspecified)	none (no result: Runt-SMMHC FRET, Runt-CBFb FRET, Efa HMGR inh, Wee1 degr inh)
CN1C(=S)SC(N(O)C(=O)Nc2cccc3ccccc23)C1(C)C (stereo unspecified)	PHOSPHO1 inh 62.6
CC(=Nc1ccc(C)cc1)c1sc2ccccc2c1O	RanGTP-Impb inh 73
COc1ccc(CCNC(=O)Oc2ccccc2)cc1OC	none (no result: Runt-SMMHC FRET, Runt-CBFb FRET, Efa HMGR inh, Wee1 degr inh)
Cn1cc(-c2nnc(-c3ccccc3)o2)c2ccccc21	Wee1 degr inh 10
O=C(O)CONC(=O)c1cc(OCC(F)(F)F)ccc1OCC(F)(F)F	none
Cc1c(Cl)cccc1NC(=O)COC(=O)c1c2c(nc3ccccc13)CCN(Cc1ccccc1)C2	none
CCN(Cc1nc2ccccc2c(=O)[nH]1)Cc1nc2cc(OC)c(OC)cc2c(=O)[nH]1	none
CCCCn1c(-c2cc(Cl)ccc2OC)n[nH]c1=S	PHOSPHO1 inh 60 (no result: RanGTP-Impb inh)
Cc1cc(O)cc2c(=O)c3ccccc3sc12	RanGTP-Impb inh inconclusive
C/C(=N\NC(=O)CNC(=O)C(c1ccccc1)c1ccccc1)c1ccccc1	none
O=C(O)c1ccc(N/N=C/c2ccncc2)cc1	none (no result: Runt-SMMHC FRET, Runt-CBFb FRET, Efa HMGR inh, Wee1 degr inh)
COc1ccc(NC(=O)CSc2nccn2-c2cccc(OC)c2)cc1	PHOSPHO1 inh 71.9
CCC(C)(C)C(=O)Nc1cc([N+](=O)[O-])ccc1F	Efa HMGR inh 12
CCOC(=O)CSc1nc(N2CCOCC2)c2c(c1C#N)CC(C)(C)N(C)C2	RanGTP-Impb inh 19, Runt-SMMHC FRET 84, Runt-CBFb FRET 60
O=C(NCc1cccs1)Nc1cccs1	PHOSPHO1 inh 68
Cc1ccc(C23CC4CC(CC(C(=O)N5CCN(C)CC5)(C4)C2)C3)cc1	none (no result: Efa HMGR inh)
O=C(NCc1ccc2c(c1)OCO2)C1CC(c2ccc(Cl)cc2)=NO1 (stereo unspecified)	Wee1 degr inh 8.8
c1ccc(C(c2c[nH]c3ccccc23)c2c[nH]c3ccccc23)nc1	RanGTP-Impb inh 52
CCn1c(C)cc(/C=C2/NC(=O)N(Cc3ccccc3F)C2=O)c1C	RanGTP-Impb inh inconclusive
CN1CCc2c(sc(NC(=O)C3CCCCC3)c2C(N)=O)C1	RanGTP-Impb inh 147.2 (no result: Runt-SMMHC FRET, Runt-CBFb FRET, Efa HMGR inh, Wee1 degr inh)
Cc1ccc(C(=O)NC(=S)N2CC(C)OC(C)C2)cc1[N+](=O)[O-] (stereo unspecified)	PHOSPHO1 inh 90 (no result: RanGTP-Impb inh)
CC(=O)c1ccc(C(=O)N2CCCC(CO)(Cc3ccccc3C)C2)s1 (stereo unspecified)	none (no result: PHOSPHO1 inh, Runt-SMMHC FRET, Runt-CBFb FRET, Efa HMGR inh, Wee1 degr inh)
CCOc1ccc(-n2nc(C(=O)N3CCN(CC)CC3)c3ccccc3c2=O)cc1	Wee1 degr inh 9.6
Oc1ccccc1-c1n[nH]c(=S)n1Cc1ccccc1	none (no result: PHOSPHO1 inh, Runt-SMMHC FRET, Runt-CBFb FRET, Efa HMGR inh, Wee1 degr inh)
CCOC(=O)c1c(NC(=O)c2cccs2)sc2c1CCN(C(=O)OCC)C2	none
O=c1c2ccccc2nc2ccccn12	none
Cn1ccnc1SCC(=O)c1ccc(Br)cc1	PHOSPHO1 inh 61
COc1c(C)cc(Br)cc1C(=O)Nc1ccc(S(N)(=O)=O)cc1	none
CC(Sc1nc2ccc(Br)cc2[nH]1)C(=O)O (stereo unspecified)	none
CCCCOC(=S)NC(=O)c1sc2ccccc2c1Cl	RanGTP-Impb inh 29
CCOc1ccc(S(=O)(=O)N2CCCC2)cc1	none
Cc1cc(N/C=C\c2nnnn2-c2ccccc2)no1	none
Cc1ccccc1NNC(=O)C(=O)NNc1ccccc1C	PHOSPHO1 inh 68 (no result: Efa HMGR inh)
CC(C)(C)C(=O)CSc1nc2c(c(-c3cccs3)c1C#N)CCC2	RanGTP-Impb inh 62
COc1cc(/C=N/OCC(=O)NC2CCCCC2C)ccc1OCc1ccc(Cl)cc1 (stereo unspecified)	RanGTP-Impb inh inconclusive
COc1cc(SC)ccc1C(=O)NCCOc1ccc(F)cc1	Wee1 degr inh 10
COc1ccc(CCCc2nnc(SCC(=O)Nc3ccc(C)c(C)c3)o2)cc1	PHOSPHO1 inh 84.6
Cc1cc(C)c2cc3c(N)c(C(=O)N4CCc5ccccc5C4)sc3nc2c1	none
Cc1ccc(S(=O)(=O)C2(C(=O)NCCc3ccccc3)CC2)cc1	none (no result: Runt-SMMHC FRET, Runt-CBFb FRET, Efa HMGR inh, Wee1 degr inh)
CC1(C)OC(=O)C(=CNc2cccc(O)c2)C(=O)O1	none
